Data on nine molecules can be found in ChEMBL document CHEMBL1287801, “Discovery of NBI-77860/GSK561679, a potent corticotropin-releasing factor (CRF1) receptor antagonist with improved pharmacokinetic properties” (Bioorg Med Chem Lett, 2010).

Broadly, the Ki is a measure of affinity in units of concentration, obtained from inhibition or displacement. The term AUC denotes concentration integrated over time. Read a low AUC as low exposure. What is called Vd is the apparent volume that relates the amount in the body to the concentration in plasma or blood. High values mean extensive tissue distribution, low ones confinement near the circulation.

SMILES strings stand for the structures.

The target in the first data set is T1, Corticotropin-releasing factor receptor 1 (Homo sapiens, UniProt P34998).
T1 sequence (P34998 whole entry): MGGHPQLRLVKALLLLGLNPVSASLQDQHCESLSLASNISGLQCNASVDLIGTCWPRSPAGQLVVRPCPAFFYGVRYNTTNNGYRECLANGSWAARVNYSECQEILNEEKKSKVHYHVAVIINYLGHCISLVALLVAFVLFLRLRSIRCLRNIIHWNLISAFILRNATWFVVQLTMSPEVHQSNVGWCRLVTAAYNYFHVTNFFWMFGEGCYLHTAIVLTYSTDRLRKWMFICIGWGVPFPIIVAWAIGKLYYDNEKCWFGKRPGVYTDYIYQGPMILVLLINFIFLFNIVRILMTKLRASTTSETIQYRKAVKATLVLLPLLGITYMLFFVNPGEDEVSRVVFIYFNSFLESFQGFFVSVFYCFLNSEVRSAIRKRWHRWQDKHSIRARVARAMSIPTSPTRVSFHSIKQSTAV
Briefly: Antagonist activity at human recombinant CRF1 receptor. The format is functional.
Details: not given
As for `COc1ccc(-c2c(C)nn3c(NCc4nc(C)no4)cc(C)nc23)c(C)c1`, the Ki was 63.1 nM.

Consider `CCN(Cc1nc(C)no1)c1cc(C)nc2c(-c3ccc(OC)cc3C)c(C)nn12`, for which the Ki was 5.01 nM.

Consider `COc1ccc(-c2c(C)nn3c(NC(C)Cc4nc(C)no4)cc(C)nc23)c(C)c1` (stereo not given), for which the Ki is 31.6 nM.

Regarding `CCC(Nc1cc(C)nc2c(-c3ccc(OC)cc3C)c(C)nn12)c1nnc(C)o1` (stereo not given), the Ki is 100 nM. Consider `COc1ccc(-c2c(C)nn3c(NC(C)Cc4nnc(C)o4)cc(C)nc23)c(C)c1` (stereo not given), for which the Ki is 251 nM. The same measure, in the same setting: the value for `COc1ccc(-c2c(C)nn3c(NC(C)Cc4noc(C)n4)cc(C)nc23)c(C)c1` (stereo not given) was 79.4 nM; that for `CCC(Nc1cc(C)nc2c(-c3ccc(OC)cc3OC)c(C)nn12)c1nc(C)no1` (stereo not given) was 50.1 nM.

Tested on in another data set: not listed separately
Briefly: Metabolic stability in human liver microsome assessed as maximum bioavailability. The format is ADME. The conditions noted are these: liver microsomes, read-out: Max Achievable Bioavailability.
As for `CCN(Cc1nc(C)no1)c1cc(C)nc2c(-c3ccc(OC)cc3C)c(C)nn12`, the Fh was found to be 17%. Still for that read-out and setting: the value for `COc1ccc(-c2c(C)nn3c(NC(C)Cc4nc(C)no4)cc(C)nc23)c(C)c1` (stereo not given) was 32%. The same measure, in the same setting: the value for `CCC(Nc1cc(C)nc2c(-c3ccc(OC)cc3C)c(C)nn12)c1nnc(C)o1` (stereo not given) was 64%; that for `COc1ccc(-c2c(C)nn3c(NC(C)Cc4noc(C)n4)cc(C)nc23)c(C)c1` (stereo not given) was 26%. Still for that read-out and setting: the value for `CCCN(CCC)c1cc(C)nc2c(-c3cnc(N(C)C)cc3C)c(C)nn12` was 17%.

The test system of a further data set is Rattus norvegicus. The experiment in a line: AUC (0 to 24 hrs) in rat at 10 mg/kg, po. Particulars: in vivo. The format is ADME, organism-based, Plasma. Also on record: time < 24 hr, dose 10 mg/kg, route oral. Summed up:
(§1)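 Rats were given a single oral dose of 10 mg/kg and followed for 24 h. Plasma exposure was expressed as AUC0–24 and oral bioavailability was determined. Brain and plasma levels were measured 1 h post-dose to give the brain/plasma ratio.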
`CC[C@H](Nc1cc(C)nc2c(-c3ccc(OC)cc3C)c(C)nn12)c1nc(C)no1` [VERUCERFONT]: the AUC was 3130 ng·h/mL.

Tested on in a further data set: not listed separately
Briefly: Ratio of drug uptake in brain to plasma in rat at 10 mg/kg, po. The format is ADME, organism-based. Also on record: dose 10 mg/kg, route oral. Particulars: brain and plasma, read-out: BPR. Summed up:
as §1
Regarding `CC[C@H](Nc1cc(C)nc2c(-c3ccc(OC)cc3C)c(C)nn12)c1nc(C)no1` [VERUCERFONT], the Kp was 1.6.

Tested on in the next data set: not listed separately
The experiment in a line: Volume of distribution in rat at 5 mg/kg, iv after 72 hrs. Also on record: dose 5 mg/kg, route intravenous. Particulars: in vivo. The format is ADME, organism-based. The gist of the method: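 Rats received a single intravenous dose of 5 mg/kg in a 72 h pharmacokinetic study. Clearance and volume of distribution at steady state (Vdss) were derived.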
In turn, `CC[C@H](Nc1cc(C)nc2c(-c3ccc(OC)cc3C)c(C)nn12)c1nc(C)no1` [VERUCERFONT] came in with a Vd of 7.5 L/kg.
